A short description of test [1]: nonspecific flux increase, KCNQ1-free cells – parental CHO cells, counter-screen for KCNQ1 potentiator project (AID 493006;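 active means duplicate-averaged activation above buffer control mean plus 5 SD of those controls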). The following applies: parental CHO-K1 cells, FluxOR thallium flux, at 10 µM; stronger effect = higher value. In a few lines: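 Benchmarks – buffer and R-L3 controls · Assay system – untransfected host CHO-K1 cells with FluxOR thallium dye · Measure – fluorescence change ratio scaled 0% buffer, 100% R-L3 · Technique – kinetic thallium-flux fluorescence · Timing – overnight 37 °C plating, 90 min RT dye, 20 min compound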

Test [2] has as its target Potassium voltage-gated channel subfamily KQT member 1 (Homo sapiens) (UniProt P51787). Briefly: enhancement of KCNQ1 channel thallium flux – FluxOR thallium flux, CHO cells, duplicates, confirmation (AID 493007).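 On outcome: cells depolarized by a potassium plus thallium sulfate stimulus after compound.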 The following applies: KCNQ1 cell line, FluxOR thallium flux fluorescence, at 10 µM; stronger effect = higher value, % of reference activator effect, buffer zero. In a few lines:
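Material: CHO cells stably expressing the KCNQ1 potassium channel / Times: dye 90 min then compound 20 min, both at room temperature / Detection: kinetic thallium influx fluorescence with FluxOR dye, 10 s baseline, 110 s post-stimulus / Benchmarks: buffer-only wells as 0% and R-L3 activator as 100% / Replicates: each compound tested in duplicate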

Test [3] deals with Potassium voltage-gated channel subfamily KQT member 2 (Rattus norvegicus) (UniProt O88943). Description: KCNQ2 thallium flux enhancement – KCNQ2-CHO-K1 cells, selectivity assay for KCNQ1 potentiator project (AID 493009;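 active means mean duplicate potentiation above the buffer control mean plus 5 SD of buffer wells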;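 further: assay conditions were tuned for KCNQ1 rather than KCNQ2 modulators; signal is max minus min fluorescence divided by baseline after thallium stimulus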). The note with it: FluxOR thallium flux fluorescence, at 10 µM; stronger effect = higher value, scaled: buffer 0, activator control 100.
Chain of Potassium voltage-gated channel subfamily KQT member 2 (Rattus norvegicus) (O88943 whole entry, looked up): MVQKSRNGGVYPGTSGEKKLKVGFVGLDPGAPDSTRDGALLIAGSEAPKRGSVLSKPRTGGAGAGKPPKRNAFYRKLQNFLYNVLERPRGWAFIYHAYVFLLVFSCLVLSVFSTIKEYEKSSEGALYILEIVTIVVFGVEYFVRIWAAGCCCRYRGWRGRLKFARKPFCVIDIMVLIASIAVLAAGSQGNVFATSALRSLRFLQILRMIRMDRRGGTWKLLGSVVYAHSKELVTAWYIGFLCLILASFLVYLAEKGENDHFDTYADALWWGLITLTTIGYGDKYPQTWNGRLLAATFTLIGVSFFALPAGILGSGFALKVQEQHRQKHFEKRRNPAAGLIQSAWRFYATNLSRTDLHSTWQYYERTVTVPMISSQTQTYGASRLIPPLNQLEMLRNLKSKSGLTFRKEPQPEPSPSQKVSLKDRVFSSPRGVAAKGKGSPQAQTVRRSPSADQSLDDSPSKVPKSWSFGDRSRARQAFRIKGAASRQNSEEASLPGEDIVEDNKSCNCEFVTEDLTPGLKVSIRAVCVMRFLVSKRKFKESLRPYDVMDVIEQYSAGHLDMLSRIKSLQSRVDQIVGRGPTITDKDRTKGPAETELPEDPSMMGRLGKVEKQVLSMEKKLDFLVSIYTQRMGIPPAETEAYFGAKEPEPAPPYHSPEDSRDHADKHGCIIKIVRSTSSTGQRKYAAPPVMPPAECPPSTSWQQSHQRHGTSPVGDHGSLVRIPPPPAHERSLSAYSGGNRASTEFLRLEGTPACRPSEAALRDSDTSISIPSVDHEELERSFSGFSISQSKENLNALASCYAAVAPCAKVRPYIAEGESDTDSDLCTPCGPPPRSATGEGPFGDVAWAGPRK
For test [4], the target named is Potassium voltage-gated channel subfamily KQT member 1 (Homo sapiens) (UniProt P51787). Description: KCNQ1 activators by electrophysiology – IonWorks patch clamp, KCNQ1-CHO cells, orthogonal assay for KCNQ1 potentiator project, confirmation (AID 493184;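 active means current rise at least 3 SD above the untreated control mean in each of two repeat wells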). The note with it: automated patch clamp current, at 10 µM; stronger effect = higher value. In a few lines: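 Probe or stimulus: depolarizing pulse to +40 mV from -90 mV; Material: CHO cells carrying KCNQ1; Compound: one dose, 10 µM final; Signal: automated voltage clamp, amphotericin B perforated patch; Read-out basis: percent current increase versus pre-compound level; Buffer or medium: pH 7.4 external bath; Replication: duplicates.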
Chain of Potassium voltage-gated channel subfamily KQT member 1 (Homo sapiens) (P51787 whole entry, looked up): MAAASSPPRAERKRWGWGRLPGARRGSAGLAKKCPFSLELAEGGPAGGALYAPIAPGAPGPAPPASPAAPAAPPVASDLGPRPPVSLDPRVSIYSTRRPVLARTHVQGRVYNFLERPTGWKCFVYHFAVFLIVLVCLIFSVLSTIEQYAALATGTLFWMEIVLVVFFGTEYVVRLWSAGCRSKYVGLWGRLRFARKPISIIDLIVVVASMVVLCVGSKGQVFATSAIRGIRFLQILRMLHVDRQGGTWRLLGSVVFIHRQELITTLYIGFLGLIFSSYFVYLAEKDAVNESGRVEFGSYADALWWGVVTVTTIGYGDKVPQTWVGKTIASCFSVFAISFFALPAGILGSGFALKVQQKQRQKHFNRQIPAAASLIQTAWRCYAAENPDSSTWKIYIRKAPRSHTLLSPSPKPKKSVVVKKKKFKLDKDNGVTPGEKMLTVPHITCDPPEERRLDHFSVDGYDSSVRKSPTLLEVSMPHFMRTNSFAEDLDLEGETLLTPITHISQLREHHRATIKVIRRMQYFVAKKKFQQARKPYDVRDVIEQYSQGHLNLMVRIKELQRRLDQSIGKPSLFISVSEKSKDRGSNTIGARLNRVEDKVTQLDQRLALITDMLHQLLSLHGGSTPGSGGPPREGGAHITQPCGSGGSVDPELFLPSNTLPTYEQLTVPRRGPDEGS
Background: The patch-clamp technique gives a direct electrical read-out from membranes.

Test [5] deals with Potassium voltage-gated channel subfamily E member 1 (Homo sapiens) + Potassium voltage-gated channel subfamily KQT member 1 (Homo sapiens) (UniProt P15382+P51787). Briefly: KCNQ1-E1 channel activation – thallium flux, CHO-K1 KCNQ1/E1 cells, selectivity assay for KCNQ1 potentiator project, confirmation (AID 493186;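 active means mean duplicate activation above the buffer control mean plus 5 SD of those controls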). The note with it: FluxOR thallium flux, at 10 µM; stronger effect = higher value. In a few lines: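 system = KCNQ1/E1-expressing stable CHO-K1 cell line | doses = single compound concentration per well | times = dye 90 min, compound 20 min, room temperature | measured by = FluxOR Tl+ flux fluorescence, kinetic read | evaluation = fluorescence rise relative to baseline, as percent of R-L3 response above buffer | controls = buffer and R-L3 | replicates = duplicate wells per compound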
Chain of Potassium voltage-gated channel subfamily E member 1 (Homo sapiens) + Potassium voltage-gated channel subfamily KQT member 1 (Homo sapiens) (P51787 whole entry, looked up): as the sequence (P51787 whole entry, looked up) above

Results on 29 compounds are retold here after PubChem BioAssay.

Calls of active or inactive are those of the source.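 How the source made its calls, unless noted: active means potentiation averaged over duplicate wells exceeding buffer-only control mean by more than 3 SD; inactive means the rest.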

Regarding `O=C(Nc1nc2c(Br)cc(Br)cc2c(=O)s1)c1ccco1`, the outcome in test [1], in test [2], in test [3], in test [4] and in test [5] was inactive.

In the case of `CC(=C/c1ccccc1)/C=N/n1c(-c2ccco2)n[nH]c1=S`, the result in test [1], in test [2], in test [3], in test [4] and in test [5] was inactive.

With `CCCOc1ccccc1NS(=O)(=O)c1ccc2[nH]c(=O)[nH]c2c1`, the outcome in test [1], in test [2], in test [3], in test [4] and in test [5] was inactive.

Consider `Oc1oc(-c2ccccc2)nc1/C=N/c1nccs1`, for which the result in test [1], in test [3], in test [4] and in test [5] was inactive. The potentiation in test [2] was 29.5% (active).

Take `O=C(Nc1cccc2cccnc12)c1ccc(Br)o1`: the result in test [1], in test [2], in test [3] and in test [4] was inactive.

Regarding `CC(C)CCn1c(SCC(=O)NC2CC2)nc2cc(Cl)ccc2c1=O`, the outcome in test [1], in test [2], in test [3], in test [4] and in test [5] was inactive.

`O=C(N/C(=C\c1ccc([N+](=O)[O-])cc1)C(=O)N1CCCCC1)c1ccco1`: the result in test [1], in test [2], in test [3], in test [4] and in test [5] was inactive.

For `Oc1c(N=NC(=S)Nc2ccccc2F)c2ccccc2n1Cc1cccc(Cl)c1`, the result in test [1], in test [2], in test [3], in test [4] and in test [5] was inactive.

For the compound `S=c1[nH]nc(-c2ccco2)n1/N=C/C(Cl)=C/c1ccccc1`, the outcome in test [1], in test [3], in test [4] and in test [5] was inactive. The potentiation in test [2] is 26% (active).

Regarding `CCc1ccc(NC(=S)NC2CC3CCCC(C2)N3Cc2cccs2)cc1` (centres undefined), the result in test [1], in test [2], in test [3], in test [4] and in test [5] was inactive.

Consider `CCOC(=O)c1c(NC(=O)CN2CCN(C(=O)c3ccco3)CC2)sc2c1CCCC2`, for which the result in test [1], in test [3], in test [4] and in test [5] was inactive. Moreover, in test [2], the potentiation is 39.5% (active).

For the compound `O=C(NC(=S)Nc1cccc([N+](=O)[O-])c1)c1ccco1`, the outcome in test [1], in test [2], in test [3], in test [4] and in test [5] was inactive.

Consider `Cc1ccc(S(=O)(=O)/N=C(\N)Nc2nc(C)c3ccccc3n2)cc1`, for which the result in test [1], in test [2], in test [3], in test [4] and in test [5] was inactive.

As for `O=C(Nc1nnc(-c2ccccc2)o1)c1cc(Cl)sc1Cl`, the result in test [1], in test [2], in test [4] and in test [5] was inactive. Further, the potentiation in test [3] was 148% (active).

Consider `CCn1c(SCC(=O)c2cccs2)nnc1-c1cccs1`, for which the outcome in test [1], in test [2], in test [3], in test [4] and in test [5] was inactive.

Consider `COc1cc2c(cc1OC)CN(CCC(=O)c1ccc(Br)cc1)CC2`, for which the outcome in test [1], in test [2], in test [3], in test [4] and in test [5] was inactive.

`Cc1ccccc1C(OCCN(C)C)C1CCCCC1` (centres undefined): the outcome in test [1], in test [2], in test [3], in test [4] and in test [5] was inactive.

Regarding `C#CCNc1cc(-c2ccccc2)nc2ncnn12`, the outcome in test [1], in test [2], in test [3], in test [4] and in test [5] was inactive.

On to `CC1CCCCN1CCCNC(=O)Cn1ncc2c([nH]c3ccccc32)c1=O` (centres undefined), for which the result in test [1], in test [2], in test [3], in test [4] and in test [5] was inactive.

Take `O=C(O)/C=C/C(=O)c1ccc2c(c1)CCc1ccccc1-2`: the outcome in test [1], in test [2], in test [3], in test [4] and in test [5] was inactive.

On to `Cc1nc(NC(=S)NC(=O)c2ccccc2)sc1C`, for which the result in test [1], in test [2], in test [3], in test [4] and in test [5] was inactive.

With `O=C(NC(=S)Nc1ccccc1N1CCOCC1)c1ccc(-c2cc(Cl)ccc2Cl)o1`, the result in test [1], in test [2], in test [3], in test [4] and in test [5] was inactive.

Consider `O=C(CSc1nnc(-c2ccccn2)n1-c1ccc(Cl)cc1)Nc1ccc2c(c1)OCO2`, for which the result in test [1], in test [2], in test [3], in test [4] and in test [5] was inactive.

On to `COc1cc2c(cc1NC(=O)CSc1nnc(COc3ccc(Cl)cc3)n1C)oc1ccccc12`, for which the result in test [1], in test [3], in test [4] and in test [5] was inactive. Moreover, in test [2], the potentiation was 49.5% (active).

As for `CCN1CCN(c2ccc(S(=O)(=O)N3CCCC3)cn2)CC1`, the result in test [1], in test [2], in test [3], in test [4] and in test [5] was inactive.

Turning to `Cc1cc(C)cc(OCC(=O)NNC(=O)c2cc3ccccc3o2)c1`, the outcome in test [1], in test [2], in test [3], in test [4] and in test [5] was inactive.

For `COc1ccc(-c2nnc(NC(=O)c3ccc(S(=O)(=O)N4CCCc5ccccc54)cc3)o2)cc1`, the result in test [1], in test [2], in test [3], in test [4] and in test [5] was inactive.

Turning to `S=C(N/N=C/c1cccc2ccccc12)Nc1cccc(Cl)c1`, the result in test [1], in test [3], in test [4] and in test [5] was inactive. Further, the potentiation in test [2] was 59.5% (active).

Turning to `O=C(NC(=S)Nc1cc(C(F)(F)F)ccc1Cl)c1ccccc1`, the result in test [1], in test [2], in test [3], in test [4] and in test [5] was inactive.
